Activity calls are given as the source filed them. No cut-off for these calls is given here.
Experiments:
Yellow fever virus [1] = test: Antiviral activity against 10^2 CCID50 Yellow fever virus Jimenez infected in syrian golden hamster assessed as serum ALT level in non surviving animals at 400 mg/kg/day, po administered 5 days post viral infection; assay type: functional
Yellow fever virus [2] = test: Antiviral activity against 10^2 CCID50 Yellow fever virus Jimenez infected in syrian golden hamster assessed as serum AST level in non surviving animals at 400 mg/kg/day, po administered 5 days post viral infection; assay type: functional
Yellow fever virus [3] = test: Antiviral activity against 10^2 CCID50 Yellow fever virus Jimenez infected in syrian golden hamster assessed as mean day of death […] at 400 mg/kg/day, po administered twice daily for 8 days started 1 day post infection; assay type: functional
Yellow fever virus [4] = test: Antiviral activity against 10^2 CCID50 Yellow fever virus Jimenez infected in syrian golden hamster assessed as mean day of death […] at 400 mg/kg/day, po administered twice daily for 8 days started 2 day post infection; assay type: functional
Yellow fever virus [5] = test: Antiviral activity against 10^2 CCID50 Yellow fever virus Jimenez infected in syrian golden hamster assessed as mean day of death […] at 400 mg/kg/day, po administered twice daily for 8 days started 3 day post infection; assay type: functional
Yellow fever virus [6] = test: Antiviral activity against 10^2 CCID50 Yellow fever virus Jimenez infected in syrian golden hamster assessed as mean day of death […] at 400 mg/kg/day, po administered twice daily for 8 days started 5 day post infection; assay type: functional
Yellow fever virus [7] = test: Antiviral activity against 10^2 CCID50 Yellow fever virus Jimenez infected in syrian golden hamster assessed as survival of animal at 400 mg/kg/day, po administered twice daily for 8 days started 2 day post viral infection; assay type: functional, organism-based
Yellow fever virus [8] = test: Antiviral activity against Yellow fever virus 17D infected in African green monkey Vero cells assessed as inhibition of virus induced cytopathic effect by microscopic analysis; assay type: functional, cell-based
Yellow fever virus [9] = test: Antiviral activity against Yellow fever virus 17D infected in African green monkey Vero cells assessed as inhibition of virus induced cytopathic effect […] by NR dye uptake assay; assay type: functional, cell-based
Yellow fever virus [10] = test: Antiviral activity against Yellow fever virus 17D infected in African green monkey Vero cells assessed as inhibition of virus induced cytopathic effect by luciferase reporter gene assay; assay type: functional, cell-based
Yellow fever virus [11] = test: Antiviral activity against Yellow fever virus 17D infected in African green monkey Vero cells assessed as reduction in virus yield; assay type: functional
Outline: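 Virus yield reduction in Vero cells infected with YFV 17D after compound exposure, with progeny virus titred by CCID50. The EC90 was averaged over separate experiments.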

Yellow fever virus [12] = test: Antiviral activity against Yellow fever virus 17D infected in African green monkey Vero cells assessed as time required for inhibition of viral replication at 6400 uM up to 12 hrs post-viral infection; assay type: functional, cell-based
Yellow fever virus [13] = test: Antiviral activity against 10^2 CCID50 Yellow fever virus Jimenez infected in syrian golden hamster assessed as serum ALT level at 100 mg/kg/day, po administered twice daily for 8 days started 4 hrs prior to viral infection; assay type: functional
Yellow fever virus [14] = test: Antiviral activity against 10^2 CCID50 Yellow fever virus Jimenez infected in syrian golden hamster assessed as serum AST level at 400 mg/kg/day, po administered twice daily for 8 days started 4 hrs prior to viral infection; assay type: functional, organism-based
Yellow fever virus [15] = test: Antiviral activity against 10^2 CCID50 Yellow fever virus Jimenez infected in syrian golden hamster assessed as serum AST level at 200 mg/kg/day, po administered twice daily for 8 days started 4 hrs prior to viral infection; assay type: functional, organism-based
Yellow fever virus [16] = test: Antiviral activity 10^2 CCID50 Yellow fever virus Jimenez infected in syrian golden hamster assessed as serum AST level at 100 mg/kg/day, po administered twice daily for 8 days started 4 hrs prior to viral infection; assay type: functional, organism-based
Yellow fever virus [17] = test: Antiviral activity against 10^2 CCID50 Yellow fever virus Jimenez infected in syrian golden hamster assessed as serum AST level at 50 mg/kg/day, po administered twice daily for 8 days started 4 hrs prior to viral infection; assay type: functional, organism-based
Yellow fever virus [18] = test: Antiviral activity against 10^2 CCID50 Yellow fever virus Jimenez infected in syrian golden hamster assessed as serum AST level at 10 mg/kg/day, po administered twice daily for 8 days started 4 hrs prior to viral infection; assay type: functional, organism-based
Yellow fever virus [19] = test: Antiviral activity against 10^2 CCID50 Yellow fever virus Jimenez infected in syrian golden hamster assessed as mean day of death […] at 100 mg/kg/day, po administered twice daily for 8 days started 4 hrs prior to viral infection relative to control; assay type: functional
Yellow fever virus [20] = test: Antiviral activity against 10^2 CCID50 Yellow fever virus Jimenez infected in syrian golden hamster assessed as survival of animal at 400 mg/kg/day, po administered twice daily for 8 days started 4 hrs prior to viral infection; assay type: functional, organism-based
Yellow fever virus [21] = test: Antiviral activity against 10^2 CCID50 Yellow fever virus Jimenez infected in syrian golden hamster assessed as serum survival of animal at 200 mg/kg/day, po administered twice daily for 8 days started 4 hrs prior to viral infection; assay type: functional, organism-based
Yellow fever virus [22] = test: Antiviral activity against 10^2 CCID50 Yellow fever virus Jimenez infected in syrian golden hamster assessed as serum ALT level at 400 mg/kg/day, po administered daily for days started 1 day post viral challenge; assay type: functional
Yellow fever virus [23] = test: Antiviral activity against 10^2 CCID50 Yellow fever virus Jimenez infected in syrian golden hamster assessed as serum ALT level at 400 mg/kg/day, po administered daily for days started 3 day post viral challenge; assay type: functional
Yellow fever virus [24] = test: Antiviral activity against 10^2 CCID50 Yellow fever virus Jimenez infected in syrian golden hamster assessed as serum AST level at 400 mg/kg/day, po administered daily for days started 3 day post viral challenge; assay type: functional
Yellow fever virus [25] = test: Antiviral activity against 10^2 CCID50 Yellow fever virus Jimenez infected in syrian golden hamster assessed as serum ALT level at 400 mg/kg/day, po administered daily for days started 4 day post viral challenge; assay type: functional
Yellow fever virus [26] = test: Antiviral activity against 10^2 CCID50 Yellow fever virus Jimenez infected in syrian golden hamster assessed as serum ALT level at 400 mg/kg/day, po administered daily for days started 5 day post viral challenge; assay type: functional
Yellow fever virus [27] = test: Antiviral activity against 10^2 CCID50 Yellow fever virus Jimenez infected in syrian golden hamster assessed as serum AST level at 400 mg/kg/day, po administered daily for days started 5 day post viral challenge; assay type: functional
Yellow fever virus [28] = test: Antiviral activity against 10^2 CCID50 Yellow fever virus Jimenez infected in syrian golden hamster assessed as serum ALT level in surviving animals at 400 mg/kg/day, po administered 4 days post viral infection; assay type: functional
Yellow fever virus [29] = test: Antiviral activity against 10^2 CCID50 Yellow fever virus Jimenez infected in syrian golden hamster assessed as serum ALT level in surviving animals at 400 mg/kg/day, po administered 5 days post viral infection; assay type: functional
Yellow fever virus [30] = test: Antiviral activity against 10^2 CCID50 Yellow fever virus Jimenez infected in syrian golden hamster assessed as serum AST level in surviving animals at 400 mg/kg/day, po administered 4 days post viral infection; assay type: functional
Yellow fever virus [31] = test: Antiviral activity against 10^2 CCID50 Yellow fever virus Jimenez infected in syrian golden hamster assessed as serum AST level in surviving animals at 400 mg/kg/day, po administered 5 days post viral infection; assay type: functional
Yellow fever virus [32] = test: Antiviral activity against 10^2 CCID50 Yellow fever virus Jimenez infected in syrian golden hamster assessed as serum ALT level in non surviving animals at 400 mg/kg/day, po administered 4 days post viral infection; assay type: functional

NC(=O)c1nc(F)cnc1O [FAVIPIRAVIR]
Activity (Yellow fever virus [1]): 332 IU/L
Activity (Yellow fever virus [2]): 285 IU/L
Time (Yellow fever virus [3]): >21 days
Time (Yellow fever virus [4]): >21 days
Time (Yellow fever virus [5]): 7 days
Time (Yellow fever virus [6]): 6.8 days
Activity (Yellow fever virus [7]): Active
EC50 (Yellow fever virus [8]): 180 µM
EC50 (Yellow fever virus [9]): 270 µM
EC50 (Yellow fever virus [10]): 270 µM
EC90 (Yellow fever virus [11]): 330 µM
Activity (Yellow fever virus [12]): Active
Activity (Yellow fever virus [13]): 157 IU/L
Activity (Yellow fever virus [14]): inactive
Activity (Yellow fever virus [15]): inactive
Activity (Yellow fever virus [16]): inactive
Activity (Yellow fever virus [17]): inactive
Activity (Yellow fever virus [18]): inactive
Time (Yellow fever virus [19]): 7.1 days
Activity (Yellow fever virus [20]): Active
Activity (Yellow fever virus [21]): Active
Activity (Yellow fever virus [22]): 80 IU/L
Activity (Yellow fever virus [23]): 139 IU/L
Activity (Yellow fever virus [24]): 137 IU/L
Activity (Yellow fever virus [25]): 115 IU/L
Activity (Yellow fever virus [26]): 157 IU/L
Activity (Yellow fever virus [27]): 212 IU/L
Activity (Yellow fever virus [28]): 77 IU/L
Activity (Yellow fever virus [29]): 64 IU/L
Activity (Yellow fever virus [30]): 132 IU/L
Activity (Yellow fever virus [31]): 153 IU/L
Activity (Yellow fever virus [32]): 231 IU/L
